Laboratory results: article PMC5624809 (Journal of the American Chemical Society, 2017)
Like-named read-outs stand apart in the source and are kept apart here. Marks after values point to notes of the source that are not given here.

What was measured:
FXa [1] = test: in vitro inhibition of the activity of FXa; format: biochemical; settings: for IC50: read-out: Anti-FXa activity (IC50)
antithrombin (AT) [2] = molecular target: T1, antithrombin (AT) (Homo sapiens, UniProt P01008); test: AT-binding affinity analysis using isothermal titration calorimetry; settings: for Binding affinity (Kd) to AT / Kd: ITC; for Kd: read-out: Binding affinity (Kd) to AT
FXa [3] = test: anti-FXa effect in a rat model; format: in vivo
Outline: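 Anti-Xa activity measured at several time points after dosing, with a saline-treated group as control. Values are mean ± S.D. (n = 4). Each treated group was compared with control by two-tailed Student's t-test, with p < 0.05 flagged.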

FXa [4] = settings: cited from earlier work
antithrombin (AT) [5] = molecular target: T1, antithrombin (AT); settings: cited from earlier work
antithrombin (AT) [6] = molecular target: T1, antithrombin (AT); settings: read-out: Binding affinity (Kd) to AT; affinity coelectrophoresis; cited from earlier work

T1 sequence (P01008 33-464): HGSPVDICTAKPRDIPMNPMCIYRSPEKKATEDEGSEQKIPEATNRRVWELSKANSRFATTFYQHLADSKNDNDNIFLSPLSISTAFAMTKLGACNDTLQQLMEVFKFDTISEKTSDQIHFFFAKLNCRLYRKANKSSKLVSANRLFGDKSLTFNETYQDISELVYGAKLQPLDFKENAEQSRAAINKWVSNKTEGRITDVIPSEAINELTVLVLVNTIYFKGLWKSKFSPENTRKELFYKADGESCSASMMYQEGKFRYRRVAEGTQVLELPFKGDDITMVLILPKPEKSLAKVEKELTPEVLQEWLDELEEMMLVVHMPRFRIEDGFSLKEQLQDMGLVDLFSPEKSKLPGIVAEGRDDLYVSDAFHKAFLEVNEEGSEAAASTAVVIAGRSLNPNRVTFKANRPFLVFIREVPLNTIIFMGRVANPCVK

**Q.** For O=C(O)C1OC(OC2C(COS(=O)(=O)O)OC(OC3C(C(=O)O)OC(OC4C(COS(=O)(=O)O)OC(OC5C(C(=O)O)OC(Oc6ccc([N+](=O)[O-])cc6)C(O)C5O)C(NS(=O)(=O)O)C4OS(=O)(=O)O)C(OS(=O)(=O)O)C3O)C(NS(=O)(=O)O)C2O)C(O)C(O)C1OC1OC(COS(=O)(=O)O)C(O)C(O)C1NS(=O)(=O)O (stereo not drawn) [Comp 2, GlcNS6S-GlcA-GlcNS6S-IdoA2S-GlcNS3S6S-GlcA-pNP], which “Anti-FXa activity (IC50)” value (FXa [1]) is on record?
**A.** No inhibition

**Q.** What about the “Binding affinity (Kd) to AT” value (antithrombin (AT) [2]) of the same compound?
**A.** No binding

**Q.** Which results are given for O=C(O)[C@H]1O[C@@H](O[C@H]2[C@H](OS(=O)(=O)O)[C@@H](NS(=O)(=O)O)[C@@H](O[C@H]3[C@H](O)[C@@H](OS(=O)(=O)O)[C@H](O[C@H]4[C@H](OS(=O)(=O)O)[C@@H](NS(=O)(=O)O)[C@@H](O[C@H]5[C@H](O)[C@@H](O)[C@H](Oc6ccc([N+](=O)[O-])cc6)O[C@@H]5C(=O)O)O[C@@H]4COS(=O)(=O)O)O[C@H]3C(=O)O)O[C@@H]2COS(=O)(=O)O)[C@H](O)[C@@H](O)[C@@H]1O[C@H]1O[C@H](COS(=O)(=O)O)[C@@H](O)[C@H](O)[C@H]1NS(=O)(=O)O [Comp 3, GlcNS6S-GlcA-GlcNS3S6S-IdoA2S-GlcNS3S6S-GlcA-pNP]?
**A.** anti-FXa activity (in words) (FXa [1]): strong anti-FXa activity; IC50 (FXa [1]): 11 nM

**Q.** Which “anti-FXa activity (in words)” value (FXa [1]) does the source give for O=C(O)[C@H]1O[C@@H](Oc2ccc([N+](=O)[O-])cc2)[C@H](O)[C@@H](O)[C@@H]1O[C@H]1O[C@H](COS(=O)(=O)O)[C@@H](O[C@@H]2O[C@@H](C(=O)O)[C@@H](O[C@H]3O[C@H](COS(=O)(=O)O)[C@@H](O[C@@H]4O[C@@H](C(=O)O)[C@@H](O[C@H]5O[C@H](COS(=O)(=O)O)[C@@H](O[C@@H]6O[C@H](C(=O)O)[C@@H](O[C@H]7O[C@H](COS(=O)(=O)O)[C@@H](O)[C@H](O)[C@H]7NS(=O)(=O)O)[C@H](O)[C@H]6O)[C@H](OS(=O)(=O)O)[C@H]5NS(=O)(=O)O)[C@H](O)[C@H]4OS(=O)(=O)O)[C@H](OS(=O)(=O)O)[C@H]3NS(=O)(=O)O)[C@H](O)[C@H]2OS(=O)(=O)O)[C@H](O)[C@H]1NS(=O)(=O)O [Comp 6, GlcNS6S-GlcA-GlcNS3S6S-IdoA2S-GlcNS3S6S-IdoA2S-GlcNS6S-GlcA-pNP] here?
**A.** displaying anti-FXa activity

**Q.** What about the IC50 (FXa [1]) of the same compound?
**A.** 10.9 nM

**Q.** And the “AT binding (in words)” value (antithrombin (AT) [2])?
**A.** high AT-binding affinity

**Q.** What about the Kd (antithrombin (AT) [2]) of the same compound?
**A.** 5.6 ± 2.6 nM

**Q.** With CO[C@H]1O[C@H](COS(=O)(=O)O)[C@@H](O[C@@H]2O[C@@H](C(=O)O)[C@@H](O[C@H]3O[C@H](COS(=O)(=O)O)[C@@H](O[C@@H]4O[C@H](C(=O)O)[C@@H](O[C@H]5O[C@H](COS(=O)(=O)O)[C@@H](O)[C@H](O)[C@H]5NS(=O)(=O)O)[C@H](O)[C@H]4O)[C@H](OS(=O)(=O)O)[C@H]3NS(=O)(=O)O)[C@H](O)[C@H]2OS(=O)(=O)O)[C@H](O)[C@H]1NS(=O)(=O)O [Fondaparinux, GlcNS6S-GlcA-GlcNS3S6S-IdoA2S-GlcNS6S-OMe, reference compound] as the compound, how does the IC50 (FXa [1]) read?
**A.** 12.2 nM

**Q.** What about the “persistence of anti-FXa effect in vivo” value (FXa [3]; time after administration) of the same compound?
**A.** persisted after 8 hours

**Q.** For O=C(O)C1OC(OC2C(COS(=O)(=O)O)OC(OC3C(C(=O)O)OC(OC4C(COS(=O)(=O)O)OC(OC5C(C(=O)O)OC(Oc6ccc([N+](=O)[O-])cc6)C(O)C5O)C(NS(=O)(=O)O)C4O)C(OS(=O)(=O)O)C3O)C(NS(=O)(=O)O)C2OS(=O)(=O)O)C(O)C(O)C1OC1OC(COS(=O)(=O)O)C(O)C(O)C1NS(=O)(=O)O (stereo not drawn) [GlcA2S-containing 6-mer, GlcNS6S-GlcA-GlcNS3S6S-GlcA2S-GlcNS6S-GlcA-pNP], which “anti-FXa activity (in words)” value (FXa [4]) is on record?
**A.** did not display anti-FXa activity

**Q.** And the “Binding affinity (Kd) to AT” value (antithrombin (AT) [5])?
**A.** No binding ^d

**Q.** Which “anti-FXa activity (in words)” value (FXa [4]) does the source give for O=C(O)C1OC(OC2C(COS(=O)(=O)O)OC(OC3C(C(=O)O)OC(OC4C(COS(=O)(=O)O)OC(OC5C(C(=O)O)OC(Oc6ccc([N+](=O)[O-])cc6)C(O)C5O)C(NS(=O)(=O)O)C4O)C(O)C3O)C(NS(=O)(=O)O)C2OS(=O)(=O)O)C(O)C(O)C1OC1OC(COS(=O)(=O)O)C(O)C(O)C1NS(=O)(=O)O (stereo not drawn) [IdoA-containing 6-mer, GlcNS6S-GlcA-GlcNS3S6S-IdoA-GlcNS6S-GlcA-pNP] here?
**A.** exhibited anti-FXa activity

**Q.** What about the IC50 (FXa [4]; read-out: Anti-FXa activity (IC50)) of the same compound?
**A.** 29.2 nM

**Q.** What about the Kd (antithrombin (AT) [5]; read-out: Binding affinity (Kd) to AT) of the same compound?
**A.** 32.6 ± 5.3 nM

**Q.** What does the source list for “GlcNAc6S-GlcA-GlcNS3S6S-IdoA2S-GlcNS6S-IdoA2S-GlcNS6S-GlcA-pNP [Comp 11*]”?
**A.** IC50 (FXa [1]): 9.4 nM; Kd (antithrombin (AT) [6]): 8 ± 3 nM

**Q.** For “GlcNS6S-GlcA-GlcNS3S6S-IdoA2S-GlcNS6S-GlcA-pNP [Comp 8*]”, which “anti-FXa activity (in words)” value (FXa [1]) is on record?
**A.** displayed anti-FXa activity

**Q.** And the IC50 (FXa [1])?
**A.** 9.1 nM

**Q.** And the Kd (antithrombin (AT) [6])?
**A.** 7 ± 2 nM

**Q.** For “GlcNS6S-GlcA-GlcNS6S-IdoA2S-GlcNS3S6S-IdoA2S-GlcNS6S-GlcA-pNP [Comp 5]”, which “anti-FXa activity (in words)” value (FXa [1]) is on record?
**A.** strong anti-FXa activity

**Q.** And the IC50 (FXa [1])?
**A.** 7.7 nM

**Q.** What about the “AT binding (in words)” value (antithrombin (AT) [2]) of the same compound?
**A.** binds to AT tightly

**Q.** And the Kd (antithrombin (AT) [2])?
**A.** 5.1 ± 1.4 nM

**Q.** And the “anti-FXa potency in vivo” value (FXa [3]; within 30 min after the drug was administered)?
**A.** comparable anti-FXa potency to that of fondaparinux and compound 11*

**Q.** Which “Anti-FXa activity (IC50)” value (FXa [1]) does the source give for “GlcNS-GlcA-GlcNS-IdoA2S-GlcNS3S-IdoA2S-GlcNS-GlcA-pNP [Comp 4]” here?
**A.** No inhibition

**Q.** What about the “Binding affinity (Kd) to AT” value (antithrombin (AT) [2]) of the same compound?
**A.** No binding ^c
